In data set [1] the test system is HepG2 cells. Description: MTT cell viability assay. Particulars: Homo sapiens, HepG2, 48 h, read-out: HepG2 IC50. The class given is cell-based. In short, it runs like this:
(§1)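 MCF-7 or HepG2 cells were seeded at 8000–9000 cells/well. After 10 h they were exposed to test compound (0.1–80 μM) for 48 h at 37 °C in a humidified CO2 incubator. Medium was replaced with MTT (from a 5 mg/mL PBS pH 7.4 stock) in DMEM for 4–5 h. Formazan was dissolved in DMSO and absorbance read at 570/590 nm. Percent viability was used to derive IC50, with mean ± SD of n = 3 and paclitaxel as positive control.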
On the technique in general: Tetrazolium dyes change colour on reduction, which living cells bring about.

Data set [2] has as its system MCF-7 cells. Description: MTT cell viability assay. The data set is classed as cell-based. Particulars: Homo sapiens, MCF7, 48 h, read-out: MCF-7 IC50. In short, it runs like this:
as §1

The target in a further data set is T1, MARK4 (Homo sapiens, UniProt Q96L34).
T1 sequence (Q96L34 1-752): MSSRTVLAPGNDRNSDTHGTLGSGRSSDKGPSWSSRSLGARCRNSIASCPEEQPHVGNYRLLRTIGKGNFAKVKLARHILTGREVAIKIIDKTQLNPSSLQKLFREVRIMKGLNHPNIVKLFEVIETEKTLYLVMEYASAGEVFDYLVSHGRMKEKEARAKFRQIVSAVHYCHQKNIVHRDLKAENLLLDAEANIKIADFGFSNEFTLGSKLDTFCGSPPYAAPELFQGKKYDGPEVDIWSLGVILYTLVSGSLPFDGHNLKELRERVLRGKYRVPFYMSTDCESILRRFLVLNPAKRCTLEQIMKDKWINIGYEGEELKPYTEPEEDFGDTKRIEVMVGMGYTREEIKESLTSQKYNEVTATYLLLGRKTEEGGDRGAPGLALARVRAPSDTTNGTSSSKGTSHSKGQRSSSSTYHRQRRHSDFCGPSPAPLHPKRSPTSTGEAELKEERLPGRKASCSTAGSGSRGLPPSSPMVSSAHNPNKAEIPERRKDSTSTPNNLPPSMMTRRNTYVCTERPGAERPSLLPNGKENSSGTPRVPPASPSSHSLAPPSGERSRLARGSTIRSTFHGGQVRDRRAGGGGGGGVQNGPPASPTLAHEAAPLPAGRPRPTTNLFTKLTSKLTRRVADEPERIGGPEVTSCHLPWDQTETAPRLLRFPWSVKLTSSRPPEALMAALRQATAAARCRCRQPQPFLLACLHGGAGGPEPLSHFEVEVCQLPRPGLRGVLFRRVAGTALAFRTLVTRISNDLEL
Kind of data set: MARK4 enzyme inhibition assay. The data set is classed as biochemical.

Data set [3] deals with HepG2 cells. Kind of data set: Apoptosis assay. Particulars: IC50 dose, 10 h, Annexin-V/PI. The data set is classed as cell-based, human. In short, it runs like this: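 HepG2 cells were seeded at 2.5 × 10^5 cells/well in six-well plates and grown to 80% confluency. They were treated for 10 h at 37 °C, with media-only controls. Cells were trypsinized, washed three times with PBS and stained with FITC-Annexin-V and PI in Annexin binding buffer. About 10,000 events per sample were acquired by flow cytometry. Measurements were duplicate ± SD, with unpaired t-test against vehicle control.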

Data set [4] deals with MCF-7 cells. Description: Estimation of ROS production. The data set is classed as cell-based, human. The note with it: MCF-7, IC50 dose, 5–6 h, vs vehicle control. In short, it runs like this: (§2)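 MCF-7 or HepG2 cells were plated at 2.5 × 10^5 cells/well, treated next day for 5–6 h, with H2O2 as positive control. They were loaded with 10 μM DCFDA for 30 min at 37 °C in the dark, then trypsinized and pelleted. DCF fluorescence was read by spectrofluorimeter (ex 485, em 500–550 nm). Measurements were triplicate, with unpaired t-test against vehicle control.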

The next data set relates to HEK293 cells. Description: MTT cell viability assay, noncancerous cells. The class given is cell-based, human. The note with it: up to 100 μM, 48 h. In short, it runs like this:
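HEK293 cells were exposed to increasing test compound concentrations for 48 h. Viability was expressed as viable cells as a percentage of untreated control. Data are mean ± SD, n = 3.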

The subject of data set [5] is HepG2 cells. Kind of data set: Estimation of ROS production. The data set is classed as cell-based, human. Particulars: HepG2, IC50 dose, 5–6 h, vs vehicle control. In short, it runs like this: as §2

The IC50 is the midpoint of a concentration-inhibition curve. For `Cc1ncc([N+](=O)[O-])n1C(=NO)c1ccccc1` [Compound 4a, N-[(2-Methyl-5-nitro-1H-imidazol-1-yl)(phenyl)methylidene]hydroxylamine], the IC50 in the data set with HepG2 cells [1] was 38.5 µM; in the data set with MCF-7 cells [2] it was 37.3 µM; on MARK4, over 20 µM.

On to `Cc1ccc(C(=NO)n2c([N+](=O)[O-])cnc2C)cc1` [Compound 4c, N-[(2-Methyl-5-nitro-1H-imidazol-1-yl)(4-methylphenyl)methylidene]hydroxylamine], for which the IC50 with HepG2 cells [1] was 33.2 µM; in the data set with MCF-7 cells [2], 32.5 µM; on MARK4, over 20 µM.

In the case of `CCc1ccc(C(=NO)n2c([N+](=O)[O-])cnc2C)cc1` [Compound 4e, N-[(4-Ethylphenyl)(2-methyl-5-nitro-1H-imidazol-1-yl)methylidene]hydroxylamine], the concentration for half-maximal inhibition (IC50) was found to be 21.5 µM in the data set on HepG2 cells [1], 23.3 µM in the data set on MCF-7 cells [2] and 18.5 µM at MARK4.

With `Cc1ncc([N+](=O)[O-])n1C(=NO)c1ccc(Cl)cc1` [Compound 4f, N-[(4-Chlorophenyl)(2-methyl-5-nitro-1H-imidazol-1-yl)methylidene]hydroxylamine], the IC50 in the data set on HepG2 cells [1] was 24.8 µM; in the data set on MCF-7 cells [2] it was 28.8 µM; against MARK4, over 20 µM.

For `COc1ccc(C(=NO)n2c([N+](=O)[O-])cnc2C)cc1` [Compound 4b, N-[(4-Methoxyphenyl)(2-methyl-5-nitro-1H-imidazol-1-yl)methylidene]hydroxylamine], the half-inhibitory concentration (IC50) in the data set on HepG2 cells [1] was 32.7 µM; in the data set with MCF-7 cells [2], 34.4 µM; on MARK4, over 20 µM.

Consider `Cc1ncc([N+](=O)[O-])n1C(=NO)c1ccc([N+](=O)[O-])cc1` [Compound 4g, N-[(2-Methyl-5-nitro-1H-imidazol-1-yl)(4-nitrophenyl)methylidene]hydroxylamine], for which the half-inhibitory concentration (IC50) was found to be 25.3 µM with HepG2 cells [1], 22.5 µM with MCF-7 cells [2] and 16.2 µM against MARK4.

Consider `CCOc1ccc(C(=NO)n2c([N+](=O)[O-])cnc2C)cc1` [Compound 4d, N-[(4-Ethoxyphenyl)(2-methyl-5-nitro-1H-imidazol-1-yl)methylidene]hydroxylamine], for which the IC50 in the data set on HepG2 cells [1] is 35.4 µM; in the data set with MCF-7 cells [2] it was 33.3 µM; against MARK4, over 20 µM.

`Cc1ncc([N+](=O)[O-])n1C(=NO)c1ccccc1C(F)(F)F` [Compound 4h, N-{(2-Methyl-5-nitro-1H-imidazol-1-yl)[2-(trifluoromethyl)phenyl]methylidene}hydroxyl Amine]: the “apoptosis induced, % of HepG2 cells” value with HepG2 cells [3] stood at 20.8%. The 50% inhibitory concentration (IC50) in the data set with HepG2 cells [1] is 5.99 µM; in the data set with MCF-7 cells [2], 3.74 µM; on MARK4, 1.47 µM. For the same compound, the “DCF fluorescence (level of ROS production)” value in the data set with MCF-7 cells [4] and in the data set on HepG2 cells [5] was “decreases” in each case. Besides, the “viability of noncancerous cells (HEK293)” value in the data set with HEK293 cells is given as “did not affect the viability”. Besides, the “MARK4 inhibition at a single dose” value at MARK4 (single dose of 20 μM, initial screening) is listed as “significant inhibition”.
